This is an account of results in article PMC5148661 (ACS infectious diseases, 2016).

Converted amounts (≈) assume the structure as drawn. Where two headings read alike, the source gives them in different places. A value given as a limit tells only on which side of the number the result lay.

Data set [1] concerns Human HepG2 cells. The data set is described as follows: cytotoxicity against a human cell line. The data set is classed as cell-based. The conditions noted are these: read-out: HepG2 growth inhibition EC50; 95% CI in parentheses.
The target of data set [2] is Minipig DHODH (Sus scrofa, UniProt F1S3B0). The settings on record: read-out: Minipig DHODH IC50; cited from earlier work.
Minipig DHODH, sequence (F1S3B0 1-395): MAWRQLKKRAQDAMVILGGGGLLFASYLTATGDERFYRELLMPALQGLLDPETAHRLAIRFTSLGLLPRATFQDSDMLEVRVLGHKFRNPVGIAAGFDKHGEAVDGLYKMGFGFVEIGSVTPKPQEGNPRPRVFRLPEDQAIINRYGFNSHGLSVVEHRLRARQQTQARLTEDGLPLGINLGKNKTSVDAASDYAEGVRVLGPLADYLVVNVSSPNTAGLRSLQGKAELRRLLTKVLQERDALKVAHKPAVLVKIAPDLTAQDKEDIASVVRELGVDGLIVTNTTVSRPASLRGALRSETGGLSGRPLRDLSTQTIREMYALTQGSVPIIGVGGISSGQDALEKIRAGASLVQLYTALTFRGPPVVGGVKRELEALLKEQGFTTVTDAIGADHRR
For data set [3] the following is noted: dogs; DSM265; cited from earlier work.
For data set [4] the following is noted: DSM265; cited from earlier work.
The conditions of data set [5]: across species; DSM265; cited from earlier work.
Data set [6] deals with P. cynomolgi DHODH (Plasmodium cynomolgi, UniProt K6UE05). The conditions noted are these: read-out: P. cynomolgi DHODH IC50; cited from earlier work.
P. cynomolgi DHODH, sequence (K6UE05 1-385): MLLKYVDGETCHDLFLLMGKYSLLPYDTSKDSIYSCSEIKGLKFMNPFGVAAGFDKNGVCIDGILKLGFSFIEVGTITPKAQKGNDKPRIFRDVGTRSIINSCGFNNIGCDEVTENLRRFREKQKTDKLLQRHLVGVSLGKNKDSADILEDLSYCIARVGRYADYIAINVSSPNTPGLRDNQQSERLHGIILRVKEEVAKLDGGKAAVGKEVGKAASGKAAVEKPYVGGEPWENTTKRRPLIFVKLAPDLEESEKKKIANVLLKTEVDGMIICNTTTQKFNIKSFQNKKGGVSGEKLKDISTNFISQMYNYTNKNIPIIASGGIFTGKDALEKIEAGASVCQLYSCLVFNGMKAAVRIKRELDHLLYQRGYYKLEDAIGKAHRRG
Data set [7] concerns P. falciparum 3D7. The conditions noted are these: cited from earlier work.
For data set [8], the system named is P. vivax field isolates. The data set is described as follows: ex vivo 48 h schizont maturation assay. The data set is classed as cell-based. An outline of the steps:
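Field isolates came from patients at malaria clinics in Timika, Papua, Indonesia, and were tested in a 48 h schizont maturation assay adapted from the WHO microtest at 2% hematocrit. P. falciparum was run in RPMI 1640 with 10% AB+ human serum. P. vivax was run in McCoy's 5A with 20% AB+ human serum.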

Data set [9] relates to P. falciparum 3D7A parasites. The settings on record: DSM265, cited from earlier work.
A short description of data set [10]: kinetic solubility in pH 6.5 buffer. The data set is classed as physicochemical. The conditions noted are these: aqueous buffer pH 6.5, pH 6.5.
Data set [11] addresses Rabbit DHODH (Oryctolagus cuniculus, UniProt G1SWF3). The settings on record: read-out: Rabbit DHODH IC50; cited from earlier work.

Rabbit DHODH, sequence (G1SWF3 1-395): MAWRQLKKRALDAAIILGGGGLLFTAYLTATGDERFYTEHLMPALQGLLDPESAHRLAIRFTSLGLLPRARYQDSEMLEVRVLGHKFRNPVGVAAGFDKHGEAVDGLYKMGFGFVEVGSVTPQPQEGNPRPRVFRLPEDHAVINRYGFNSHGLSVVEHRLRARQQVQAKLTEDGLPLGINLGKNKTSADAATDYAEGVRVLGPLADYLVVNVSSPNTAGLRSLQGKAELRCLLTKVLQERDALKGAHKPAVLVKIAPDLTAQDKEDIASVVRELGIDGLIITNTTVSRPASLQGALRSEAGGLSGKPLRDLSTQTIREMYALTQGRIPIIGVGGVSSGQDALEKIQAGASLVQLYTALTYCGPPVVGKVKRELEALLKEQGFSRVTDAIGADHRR

In the case of `O=C(O)c1[nH]c(=O)[nH]c(=O)c1F` [5-fluoroorotate, reference compound], in data set [1], the half-maximal effective concentration (EC50) (commonly the concentration that produces a half-maximal response) turned out to be 770 nM.

Consider `Cc1cc(Nc2ccc(S(F)(F)(F)(F)F)cc2)n2nc(C(C)(F)F)nc2n1` [DSM265], for which the IC50 (commonly the concentration that inhibits the measured activity by half) in data set [2] is about 100000 nM; in data set [6] it was 12 nM; in data set [11] it was over 100000 nM. Further, the systemic plasma clearance in data set [3] is reported as 1.2 mL/min/kg. Further, in data set [3], the unbound intrinsic clearance is listed as 183 mL/min/kg. Moreover, the predicted human half-life in [4] is reported as 100 h. Further, the oral bioavailability in [5] is recorded as 20-70%. For the same compound, the concentration for a half-maximal effect (EC50) in data set [7] (read-out: Pf3D7 EC50, whole cell P. falciparum 3D7, albumax media, 72 h) is 4.3 nM; in data set [7] (read-out: unbound EC50, P. falciparum 3D7 in vitro 72 h growth assay, DSM265) it was 0.73 nM; in data set [9] (read-out: EC50, 48 h growth assay (PRR), P. falciparum 3D7, 48 h), 11 nM; in data set [9] (read-out: unbound EC50, P. falciparum 3D7 48 h growth assay (PRR)), 1.9 nM. Moreover, in [8], the “sensitivity of P. vivax versus P. falciparum field isolates” value turned out to be 5 fold. Also, the kinetic solubility (in general, solubility judged after dilution from a stock solution rather than from solid) in [10] was found to be 12.5 µg/mL (≈ 30.1 µM).
